The nature of data set [1]: Chemical stability 0.2M NH4OAc at pH 5.0 at 1 mg/ml at room temperature assessed as ratio of Asn-containing cyclic peptides after 24 hrs by HPLC method. Format: physicochemical. The conditions noted are these: 0.2 M NH4OAc buffer, read-out: Stability. Put shortly: (§1)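 Peptide at 1.0 mg/mL (~2 mM). Buffer runs at room temperature: 0.2 M NH4OAc pH 5.0, PBS pH 7.4 or 0.1 M Tris pH 8.1. Medium runs at 37 °C in DMEM GlutaMAX-I with 10% FCS and gentamicin 160 μg/mL. Sampled at 24 and 48 h by analytical RP-HPLC. Asn/isoAsp/Asp ratio taken from peak AUC, species identified by MS and Asp reference peptides.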

A short description of data set [2]: Chemical stability PBS buffer at pH 7.4 at 1 mg/ml at room temperature assessed as ratio of Asn-containing cyclic peptides after 48 hrs by HPLC method. It is filed as physicochemical. The conditions noted are these: read-out: Stability. Put shortly: as §1
Data set [3] in a line: Chemical stability PBS buffer at pH 7.4 at 1 mg/ml at room temperature assessed as ratio of Asn-containing cyclic peptides after 24 hrs by HPLC method. It is filed as physicochemical. Particulars: read-out: Stability. Put shortly: as §1
The nature of data set [4]: Chemical stability 0.1M Tris buffer at pH 8.1 at 1 mg/ml at room temperature assessed as ratio of Asn-containing cyclic peptides after 48 hrs by HPLC method. The conditions noted are these: read-out: Stability. Format: physicochemical. Put shortly: as §1
Data set [5] is described as follows: Chemical stability 0.1M Tris buffer at pH 8.1 at 1 mg/ml at room temperature assessed as ratio of Asn-containing cyclic peptides after 24 hrs by HPLC method. It is filed as physicochemical. Particulars: read-out: Stability. The gist of the method:
as §1

Data set [6] is described as follows: Chemical stability DMEM cell culture medium at pH 7.3 at 1 mg/ml at 37 degC assessed as ratio of Asn-containing cyclic peptides after 24 hrs by HPLC method. Format: physicochemical. The conditions noted are these: read-out: Stability. Put shortly:
as §1

For data set [7], the target named is T1, Integrin alpha-V/beta-3 (Homo sapiens) (UniProt P05106+P06756). The experiment in a line: Binding affinity to integrin alphav beta3 receptor assessed as receptor-mediated cell adhesion in human A2058 cells at 10 nM to 1 uM and measured every 20 seconds for 25 hrs at 10 kHz by xCELLigence SP system based method. The gist of the method: (§2)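 A2058 human melanoma cells grown in RPMI 1640 with 10% FCS, 2 mM L-glutamine and penicillin/streptomycin at 37 °C, 5% CO2. Electrodes coated 20 min at 4 °C with peptide (10-fold dilutions in 0.1% gelatin/PBS), dried 5 min. Background read 30 min, then 10^4 cells/well added. Impedance recorded every 20 s for 25 h at 10 kHz, in triplicate. ΔCI at 5, 10 and 25 h, normalized to gelatin-only control (100%).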

A short description of data set [8]: Chemical stability 0.2M NH4OAc at pH 5.0 at 1 mg/ml at room temperature assessed as ratio of Asn-containing cyclic peptides after 48 hrs by HPLC method. It is filed as physicochemical. Particulars: 0.2 M NH4OAc buffer, read-out: Stability. Put shortly:
as §1

Data set [9] is described as follows: Chemical stability DMEM cell culture medium at pH 7.3 at 1 mg/ml at 37 degC assessed as ratio of Asn-containing cyclic peptides after 48 hrs by HPLC method. It is filed as physicochemical. The conditions noted are these: read-out: Stability. The gist of the method: as §1
In data set [10] the target is T1, Integrin alpha-V/beta-3 (Homo sapiens). Briefly: Binding affinity to integrin alphav beta3 receptor assessed as receptor-mediated cell adhesion in human A2058 cells at 10 nM to 100 nM and measured every 20 seconds for 5 to 25 hrs at 10 kHz by xCELLigence SP system based method. The gist of the method:
as §2

For data set [11] the target is unchanged. Briefly: Binding affinity to integrin alphav beta3 receptor assessed as receptor-mediated cell adhesion in human A2058 cells at 1 uM and measured every 20 seconds for 5 to 25 hrs at 10 kHz by xCELLigence SP system based method. Put shortly:
as §2

The target is the same in data set [12]. Briefly: Binding affinity to integrin alphav beta3 receptor assessed as receptor-mediated cell adhesion in human A2058 cells at 10 nM to 1 uM and measured every 20 seconds for >5 hrs at 10 kHz by xCELLigence SP system based method. Put shortly:
as §2

Data set [13] has the same target. Briefly: Binding affinity to integrin alphav beta3 receptor assessed as receptor-mediated cell adhesion in human A2058 cells at 100 nM and measured every 20 seconds for 25 hrs at 10 kHz by xCELLigence SP system based method. Put shortly:
as §2

The record followed here is ChEMBL document CHEMBL3414485, “Development of cyclic NGR peptides with thioether linkage: structure and dynamics determining deamidation and bioactivity” (J Med Chem, 2015).

Active and inactive are the calls of the source. The calls are words filed in the database; no cut-off is given here. Where a SMILES comes first, the peptide text is derived from it. Bridges are numbered along the chain shown (N, C = ends).

`N=C(N)NCCC[C@@H]1NC(=O)CNC(=O)[C@H](CC(N)=O)NC(=O)CCSC[C@@H](C(N)=O)NC1=O`: the remaining at 24 h, 1 mg/ml in data set [1] was found to be 100%; in [3] it was 94%; in [5], 86%; in data set [6], 0%. In addition, the remaining at 48 h, 1 mg/ml was 89% in [2], 73% in [4] and 99% in data set [8]. In addition, the outcome in [7] was Active.
`CC(=O)N[C@H]1CSSC[C@@H](C(N)=O)NC(=O)[C@H](CCCNC(=N)N)NC(=O)CNC(=O)[C@H](CC(N)=O)NC1=O` (Ac-CNGRC-NH2; disulfide 1-5): the remaining at 48 h, 1 mg/ml in data set [2] is 93%; in data set [4] it was 71%; in data set [9] it was 0%; in data set [8], 100%. The figures for the remaining at 24 h, 1 mg/ml in [3], in data set [5] and in data set [6] were 96%, 85% and 46%, respectively. For the same compound, the result in data set [10] was Active.
In the case of `N=C(N)NCCC[C@@H]1NC(=O)CNC(=O)[C@H](CC(N)=O)NC(=O)[C@H](CCCCN)NC(=O)CC[C@@H](C(N)=O)NC1=O` (KNGRE-NH2; lactam N-5), the remaining at 48 h, 1 mg/ml in data set [2] is 100%; in data set [4], 100%; in data set [9] it was 54%; in data set [8] it was 100%. In addition, the remaining at 24 h, 1 mg/ml in data set [6] turned out to be 92%. For the same compound, in data set [10], the outcome was Active. The outcome in data set [11] was inactive.
On to `N=C(N)NCCC[C@@H]1NC(=O)CNC(=O)[C@H](CC(N)=O)NC(=O)CSCCC(C(N)=O)NC1=O` (single isomer, unassigned), for which the remaining at 24 h, 1 mg/ml in data set [1] came out at 100%; in data set [3], 64%; in [5] it was 66%; in data set [6], 0%. The remaining at 48 h, 1 mg/ml came to 44% in [2], 43% in [4] and 96% in data set [8]. Further, the outcome in data set [7] was inactive.
On to `N=C(N)NCCC[C@@H]1NC(=O)CNC(=O)[C@H](CC(N)=O)NC(=O)[C@H](CCCCN)NC(=O)CSC[C@@H](C(N)=O)NC1=O` ({CH2CO}-KNGRC-NH2; thioether N-5), for which the remaining at 24 h, 1 mg/ml in data set [1] was 100%; in [3] it was 58%; in data set [5] it was 36%; in data set [6], 0%. Moreover, the results for the remaining at 48 h, 1 mg/ml in data set [2], in data set [4] and in data set [8] were 43%, 15% and 90%, respectively. Also, the result in [7] was inactive.
`N=C(N)NCCC[C@@H]1NC(=O)CNC(=O)[C@H](CC(N)=O)NC(=O)CSC[C@@H](C(N)=O)NC1=O` ({CH2CO}-NGRC-NH2; thioether N-4): the remaining at 24 h, 1 mg/ml in data set [1] worked out at 85%; in data set [3] it was 36%; in data set [5], 19%; in data set [6] it was 0%. Besides, the values for the remaining at 48 h, 1 mg/ml in data set [2], in data set [4] and in [8] were 15%, 13% and 67%, respectively. Further, the result in data set [12] and in [13] was Active.
Turning to `N=C(N)NCCC[C@@H]1NC(=O)CNC(=O)[C@H](CC(N)=O)NC(=O)[C@@H]2CCCN2C(=O)CSC[C@@H](C(N)=O)NC1=O` ({CH2CO}-PNGRC-NH2; thioether N-5), the remaining at 24 h, 1 mg/ml is 100% in [1], 86% in data set [3] and 67% in data set [5]. Moreover, the remaining at 48 h, 1 mg/ml in data set [2] is 75%; in data set [4] it was 47%; in data set [8], 98%. Further, the outcome in [7] was inactive.
